Source: ChEMBL document CHEMBL4725426, “Targeted Detection of Cyclooxygenase-1 in Ovarian Cancer” (ACS Med Chem Lett, 2020)
The source made the active and inactive calls. The rule behind the calls is not given here.

Legend:
[1] = molecular target: T1, Prostaglandin G/H synthase 1 (Ovis aries, UniProt P05979); experiment: Inhibition of ovine COX-1 assessed as [14C] arachidonic acid remaining using [14C] arachidonic acid as substrate preincubated for 20 mins followed by substrate addition measured after 30 sec by thin layer chromatography assay
T1 sequence (P05979 whole entry): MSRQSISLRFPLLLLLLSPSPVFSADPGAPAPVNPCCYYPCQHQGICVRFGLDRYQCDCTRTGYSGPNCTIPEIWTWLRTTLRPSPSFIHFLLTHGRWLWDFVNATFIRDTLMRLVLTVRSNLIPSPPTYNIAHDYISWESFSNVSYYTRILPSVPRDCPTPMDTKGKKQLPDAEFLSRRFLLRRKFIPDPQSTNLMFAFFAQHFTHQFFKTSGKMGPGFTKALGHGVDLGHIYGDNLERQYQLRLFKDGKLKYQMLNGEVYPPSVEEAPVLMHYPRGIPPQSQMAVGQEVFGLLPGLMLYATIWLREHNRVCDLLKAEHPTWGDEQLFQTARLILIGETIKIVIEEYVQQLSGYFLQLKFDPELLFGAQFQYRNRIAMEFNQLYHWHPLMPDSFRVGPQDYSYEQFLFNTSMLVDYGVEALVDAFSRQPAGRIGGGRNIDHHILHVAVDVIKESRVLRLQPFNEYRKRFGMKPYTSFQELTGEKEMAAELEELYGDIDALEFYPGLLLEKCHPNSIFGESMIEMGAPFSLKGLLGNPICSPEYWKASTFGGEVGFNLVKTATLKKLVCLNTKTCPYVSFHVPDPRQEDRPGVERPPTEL
In short: (§1)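 Purified ovine COX-1 or murine COX-2 preincubated 20 min with vehicle or compound at various concentrations. [1-¹⁴C]arachidonic acid was then added and the reaction run a further 30 s. Conversion read by thin layer chromatography. IC50 derived.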

[2] = molecular target: T2, Prostaglandin G/H synthase 2 (Mus musculus, UniProt Q05769); experiment: Inhibition of murine COX-2 assessed as [14C] arachidonic acid remaining using [14C] arachidonic acid as substrate preincubated for 20 mins followed by substrate addition measured after 30 sec by thin layer chromatography assay; in short: as §1
T2 sequence (Q05769 whole entry): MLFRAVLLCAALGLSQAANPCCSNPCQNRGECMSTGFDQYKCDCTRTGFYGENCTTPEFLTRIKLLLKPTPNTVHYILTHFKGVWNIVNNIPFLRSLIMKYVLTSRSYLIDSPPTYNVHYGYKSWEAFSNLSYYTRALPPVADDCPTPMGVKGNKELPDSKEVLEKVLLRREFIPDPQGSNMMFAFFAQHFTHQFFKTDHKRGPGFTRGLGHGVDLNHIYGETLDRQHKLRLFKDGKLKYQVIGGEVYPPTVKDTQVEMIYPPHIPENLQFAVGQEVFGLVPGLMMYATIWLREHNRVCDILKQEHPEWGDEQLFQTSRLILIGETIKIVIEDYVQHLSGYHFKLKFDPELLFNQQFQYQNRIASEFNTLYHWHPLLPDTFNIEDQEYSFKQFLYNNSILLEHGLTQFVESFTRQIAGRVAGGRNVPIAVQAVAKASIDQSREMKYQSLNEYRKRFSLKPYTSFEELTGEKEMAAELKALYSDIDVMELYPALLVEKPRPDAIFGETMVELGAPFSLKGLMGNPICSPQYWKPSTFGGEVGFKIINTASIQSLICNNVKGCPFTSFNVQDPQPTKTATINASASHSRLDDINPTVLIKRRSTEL

[3] = molecular target: T3, Prostaglandin G/H synthase 1 (Homo sapiens, UniProt P23219); experiment: Inhibition of COX-1 in human OVCAR3 cells assessed as [14C] arachidonic acid remaining using [14C] arachidonic acid as substrate preincubated for 30 mins followed by substrate addition measured after 30 mins; type: cell-based, OVCAR-3
T3 sequence (P23219 whole entry): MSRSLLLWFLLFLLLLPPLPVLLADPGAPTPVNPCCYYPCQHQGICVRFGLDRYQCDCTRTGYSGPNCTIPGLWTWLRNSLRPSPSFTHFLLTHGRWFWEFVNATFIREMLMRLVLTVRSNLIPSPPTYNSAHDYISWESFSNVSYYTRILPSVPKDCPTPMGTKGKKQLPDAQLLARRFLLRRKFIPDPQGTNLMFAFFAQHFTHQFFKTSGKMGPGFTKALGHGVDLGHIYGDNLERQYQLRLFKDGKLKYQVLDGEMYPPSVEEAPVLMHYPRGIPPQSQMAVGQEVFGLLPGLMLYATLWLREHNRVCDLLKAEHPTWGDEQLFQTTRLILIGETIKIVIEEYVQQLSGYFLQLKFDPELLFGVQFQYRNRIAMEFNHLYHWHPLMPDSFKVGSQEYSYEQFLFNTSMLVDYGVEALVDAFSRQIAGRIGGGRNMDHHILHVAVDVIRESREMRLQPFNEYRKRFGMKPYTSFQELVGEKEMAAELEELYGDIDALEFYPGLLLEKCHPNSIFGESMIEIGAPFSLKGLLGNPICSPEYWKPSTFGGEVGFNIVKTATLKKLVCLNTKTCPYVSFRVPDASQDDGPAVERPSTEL
In short: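 Intact OVCAR-3 cells treated 30 min with vehicle or compound across several concentrations, then given [1-¹⁴C]arachidonic acid for another 30 min. Medium aliquots were quenched, extracted, run on TLC and scanned for substrate remaining. IC50 taken from the concentration series.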

[4] = molecular target: T3, Prostaglandin G/H synthase 1; experiment: Binding affinity to COX-1 in human OVCAR3 cells assessed as protein labeling pretreated with indomethacin for 30 mins followed by compound treatment for 30 mins and subsequent compound washout followed by cultured in serum media measured after 45 mins by fluorescence microscope based optical imaging analysis; type: cell-based; conditions: OVCAR-3
In short: (§2)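 OVCAR-3 cells pretreated 30 min with vehicle or indomethacin, then exposed to probe 30 min, washed briefly and cultured 45 min in serum-containing medium. Intracellular fluorescence then imaged under a fluorescence microscope.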

[5] = molecular target: T3, Prostaglandin G/H synthase 1; experiment: Binding affinity to COX-1 in human OVCAR3 cells assessed as protein labeling treated for 30 mins and subsequent compound washout followed by cultured in serum media measured after 45 mins by fluorescence microscope based optical imaging analysis; type: cell-based; conditions: OVCAR-3; in short: as §2
[6] = Drug uptake in NU-Fox1nu nude mouse xenografted with COX-1 expressing human OVCAR3 cells at 1 mg/kg, ip and measured before 2 hrs post-drug administration by IVIS spectrum in vivo fluorescence imaging analysis; type: ADME, organism-based
In short: (§3)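 Female athymic nude mice carried subcutaneous OVCAR-3 xenografts on the left hind flank, grown to about 750–1000 mm³. Probe given i.p. at 1 mg/kg in DMSO. Mice lightly anesthetized and imaged on an IVIS system at 15 min, 30 min, 1, 2, 3 and 4 h post-injection.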

[7] = Drug uptake in NU-Fox1nu nude mouse xenografted with COX-1 expressing human OVCAR3 cells at 1 mg/kg, ip and measured after 3 to 4 hrs post-drug administration by IVIS spectrum in vivo fluorescence imaging analysis; type: ADME, organism-based; conditions: time 3-4 hrs; in short: as §3
[8] = Drug uptake in tumor of NU-Fox1nu nude mouse xenografted with COX-1 expressing human OVCAR3 cells at 1 mg/kg, ip by IVIS spectrum ex vivo fluorescence imaging analysis; type: ADME, organism-based, Neoplasm
In short: (§4)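 OVCAR-3 xenograft-bearing female nude mice (tumors 750–1000 mm³) were dosed with probe at 1 mg/kg i.p. in DMSO. After in vivo imaging, tumor, muscle, kidney and liver were collected and imaged ex vivo.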

[9] = Drug uptake in kidney of NU-Fox1nu nude mouse xenografted with COX-1 expressing human OVCAR3 cells at 1 mg/kg, ip by IVIS spectrum ex vivo fluorescence imaging analysis; type: ADME, organism-based; in short: as §4
[10] = Drug uptake in liver of NU-Fox1nu nude mouse xenografted with COX-1 expressing human OVCAR3 cells at 1 mg/kg, ip by IVIS spectrum ex vivo fluorescence imaging analysis; type: ADME, organism-based; in short: as §4
[11] = Drug uptake in leg muscle of NU-Fox1nu nude mouse xenografted with COX-1 expressing human OVCAR3 cells at 1 mg/kg, ip by IVIS spectrum ex vivo fluorescence imaging analysis; type: ADME, organism-based; in short: as §4
[12] = Drug uptake in NU-Fox1nu nude mouse allografted with mouse ID8-NGL cells at 2 mg/kg, ip measured after 3 to 4 hrs post-drug administration by IVIS spectrum in vivo fluorescence imaging analysis; type: ADME, organism-based; conditions: time 3-4 hrs
In short: (§5)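 Female athymic nude mice bearing ID8-NGL flank allografts (left hind flank, grown to 750–1000 mm³; n = 6). Probe given i.p. at 2 mg/kg in DMSO. Imaged under light anesthesia on an IVIS system 3 to 4 h post-injection.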

[13] = Drug uptake in tumor of NU-Fox1nu nude mouse allografted with mouse ID8-NGL cells at 2 mg/kg, ip measured after 3 to 4 hrs post-drug administration by IVIS spectrum in vivo fluorescence imaging analysis relative to control; type: ADME, organism-based, Neoplasm; conditions: time 3-4 hrs; in short: as §5
[14] = Drug uptake in tumor of NU-Fox1nu nude mouse allografted with mouse ID8-NGL cells at 2 mg/kg, ip treated with 10 mg/kg indomethacin 1hr prior to compound treatment followed by compound administration measured after 3 to 4 hrs post-drug administration by IVIS spectrum fluorescence imaging analysis; type: ADME, organism-based, Neoplasm; conditions: in vivo, time 3-4 hrs
In short: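 ID8-NGL flank allografts (750–1000 mm³) in nude mice. Indomethacin 10 mg/kg i.p. in DMSO given 1 h before probe (2 mg/kg i.p. in DMSO). Tumors imaged 3 to 4 h after probe; region-of-interest light emission read at 3.5 h in relative fluorescence units.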

COc1ccc(-n2nc(CCC(=O)NCCCCNC(=O)c3ccc(C4=c5cc6c7c(c5Oc5c4cc4c8c5CCCN8CCC4)CCC[N+]=7CCC6)c(C(=O)[O-])c3)cc2-c2ccc(C)cc2)cc1
IC50 [1]: 94 nM
IC50 [2]: > 1000 nM
IC50 [3]: 44 nM
Activity [4]: inactive
Activity [5]: Active
Drug uptake [6]: Not Active
Drug uptake [7]: Active
Drug uptake [8]: Active
Drug uptake [9]: Active
Drug uptake [10]: Active
Drug uptake [11]: Active
Drug uptake [12]: Active
fold change (FC) [13]: 8
Drug uptake [14]: Not Active
